From BindingDB's records for doi:10.1021/jm00165a017 (Abbott Laboratories, 1990) come the findings set out here.

The assay deals with T1, Polyunsaturated fatty acid 5-lipoxygenase (Rattus norvegicus, UniProt P12527).
T1 sequence (P12527 whole entry): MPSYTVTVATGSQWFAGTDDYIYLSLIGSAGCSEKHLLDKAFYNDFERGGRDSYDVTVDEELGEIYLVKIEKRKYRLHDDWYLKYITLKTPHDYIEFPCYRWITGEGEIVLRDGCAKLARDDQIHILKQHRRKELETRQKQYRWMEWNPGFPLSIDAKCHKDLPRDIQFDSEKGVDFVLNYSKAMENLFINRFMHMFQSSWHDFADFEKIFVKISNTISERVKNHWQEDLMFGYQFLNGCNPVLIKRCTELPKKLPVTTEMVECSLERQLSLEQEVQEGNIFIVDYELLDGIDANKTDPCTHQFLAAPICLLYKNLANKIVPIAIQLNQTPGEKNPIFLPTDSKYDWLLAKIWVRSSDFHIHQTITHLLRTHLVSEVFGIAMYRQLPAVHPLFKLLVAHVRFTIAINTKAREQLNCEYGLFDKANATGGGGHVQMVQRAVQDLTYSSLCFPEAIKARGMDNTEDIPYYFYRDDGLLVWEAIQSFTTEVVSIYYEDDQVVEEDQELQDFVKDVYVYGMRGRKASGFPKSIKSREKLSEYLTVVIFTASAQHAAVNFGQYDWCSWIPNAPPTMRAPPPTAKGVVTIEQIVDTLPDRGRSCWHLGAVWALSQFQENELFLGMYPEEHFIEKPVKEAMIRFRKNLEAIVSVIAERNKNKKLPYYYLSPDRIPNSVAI
Kind of assay: In vitro inhibitory activity against 5-lipoxygenase in rat basophilic leukemia cells(RBL-1). In outline:
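Enzyme source: sonicated lysate of trypsin-harvested adherent RBL-1 cells (3.0 × 10^7 cells/mL in 10 mM BES, 10 mM PIPES, 1 mM EDTA, pH 6.8), 20000g 20-min supernatant. Compounds in DMSO preincubated with enzyme 20 min at 37 °C in buffer with 0.7 mM CaCl2, 100 mM NaCl. Radiolabelled 5-HETE counted after chromatography, corrected via [3H]5-HETE recovery.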

`CC(C)Cc1ccc(C(Cc2ccccc2)C(=O)N(C)O)cc1` (stereo unspecified): inhibition was half-maximal at 1500 nM (IC50).
